From ChEMBL document CHEMBL1139341 (J Med Chem, 2009)
Activity calls are given as the source filed them. The calls are words filed in the database; no cut-off is given here. Starred links: 1 amine or outer side, 2 acyl side, 3 side chain; linkers in the order of their positions; H or OH if unused. Positions of bridges follow the written chain, without caps; N, C: chain ends. Non-standard residues stand in square brackets, D forms with d. Residues, ends and D or L forms follow the SMILES beside them. Phe(Nα-(CH2)3CO) = O=C([C@H](Cc1ccccc1)N(CCCC(=O)[*:3])[*:1])[*:2]; N(2-aminoethyl)Phe = O=C([C@H](Cc1ccccc1)N(CCN[*:3])[*:1])[*:2]

Assays:
[1] = target: Somatostatin receptor type 1 (Homo sapiens, UniProt P30872); experiment: Displacement of [125I]-[Leu8, DTrp22, Tyr25]-somatostatin-28 from human recombinant sst1 receptor expressed in chinese hamster CCL39 cells; assay type: cell-based
Chain of Somatostatin receptor type 1 (P30872 whole entry): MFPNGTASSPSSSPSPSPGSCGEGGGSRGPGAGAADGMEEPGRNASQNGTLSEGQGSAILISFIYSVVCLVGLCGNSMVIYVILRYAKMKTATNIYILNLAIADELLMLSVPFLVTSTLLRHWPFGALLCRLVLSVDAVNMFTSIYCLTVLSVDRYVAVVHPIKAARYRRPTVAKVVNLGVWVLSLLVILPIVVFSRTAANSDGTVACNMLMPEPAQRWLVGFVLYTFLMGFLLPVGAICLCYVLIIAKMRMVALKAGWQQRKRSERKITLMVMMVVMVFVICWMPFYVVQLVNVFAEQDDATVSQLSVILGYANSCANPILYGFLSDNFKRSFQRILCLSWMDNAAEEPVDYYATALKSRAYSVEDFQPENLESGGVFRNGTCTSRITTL
Procedure, shortened: (§1)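 Competitive displacement on membrane pellet sections from cells expressing each human sst subtype. The radioligand was [¹²⁵I]-[Leu⁸,D-Trp²²,Tyr²⁵]-somatostatin-28 at 15000 cpm/100 µL. Unlabeled compounds were tested from 0.1 to 1,000 nmol/L, with somatostatin-28 run in parallel over the same range. IC₅₀ was calculated from displacement.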

[2] = target: Somatostatin receptor type 2 (Homo sapiens, UniProt P30874); experiment: Displacement of [125I]-[Leu8, DTrp22, Tyr25]-somatostatin-28 from human recombinant sst2 receptor expressed in chinese hamster CCL39 cells; assay type: cell-based; procedure, shortened: as §1
Chain of Somatostatin receptor type 2 (P30874 whole entry): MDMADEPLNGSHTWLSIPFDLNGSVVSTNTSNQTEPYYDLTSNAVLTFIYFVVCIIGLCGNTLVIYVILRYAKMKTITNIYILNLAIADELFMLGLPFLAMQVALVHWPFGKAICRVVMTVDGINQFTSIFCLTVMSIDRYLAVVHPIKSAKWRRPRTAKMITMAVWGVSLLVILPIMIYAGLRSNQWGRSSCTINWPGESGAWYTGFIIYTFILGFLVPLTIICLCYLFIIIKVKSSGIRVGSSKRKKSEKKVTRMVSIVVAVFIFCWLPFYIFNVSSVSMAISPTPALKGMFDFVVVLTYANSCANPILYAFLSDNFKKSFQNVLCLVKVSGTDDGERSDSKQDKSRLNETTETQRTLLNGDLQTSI

[3] = target: Somatostatin receptor type 3 (Homo sapiens, UniProt P32745); experiment: Displacement of [125I]-[Leu8, DTrp22, Tyr25]-somatostatin-28 from human recombinant sst3 receptor expressed in chinese hamster CCL39 cells; assay type: cell-based; procedure, shortened: as §1
Chain of Somatostatin receptor type 3 (P32745 whole entry): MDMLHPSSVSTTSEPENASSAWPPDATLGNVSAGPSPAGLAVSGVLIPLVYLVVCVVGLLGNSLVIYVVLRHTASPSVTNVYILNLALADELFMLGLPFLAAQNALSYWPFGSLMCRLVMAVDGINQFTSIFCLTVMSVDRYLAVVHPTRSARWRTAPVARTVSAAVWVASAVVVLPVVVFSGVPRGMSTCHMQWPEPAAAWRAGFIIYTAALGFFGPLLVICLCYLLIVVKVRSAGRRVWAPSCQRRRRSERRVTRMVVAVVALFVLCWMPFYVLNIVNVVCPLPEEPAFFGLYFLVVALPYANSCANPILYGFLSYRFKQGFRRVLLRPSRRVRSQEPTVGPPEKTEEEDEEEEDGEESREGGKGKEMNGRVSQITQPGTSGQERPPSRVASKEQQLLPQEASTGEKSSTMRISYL

[4] = target: Somatostatin receptor type 4 (Homo sapiens, UniProt P31391); experiment: Displacement of [125I]-[Leu8, DTrp22, Tyr25]-somatostatin-28 from human recombinant sst4 receptor expressed in chinese hamster CCL39 cells; assay type: cell-based; procedure, shortened: as §1
Chain of Somatostatin receptor type 4 (P31391 whole entry): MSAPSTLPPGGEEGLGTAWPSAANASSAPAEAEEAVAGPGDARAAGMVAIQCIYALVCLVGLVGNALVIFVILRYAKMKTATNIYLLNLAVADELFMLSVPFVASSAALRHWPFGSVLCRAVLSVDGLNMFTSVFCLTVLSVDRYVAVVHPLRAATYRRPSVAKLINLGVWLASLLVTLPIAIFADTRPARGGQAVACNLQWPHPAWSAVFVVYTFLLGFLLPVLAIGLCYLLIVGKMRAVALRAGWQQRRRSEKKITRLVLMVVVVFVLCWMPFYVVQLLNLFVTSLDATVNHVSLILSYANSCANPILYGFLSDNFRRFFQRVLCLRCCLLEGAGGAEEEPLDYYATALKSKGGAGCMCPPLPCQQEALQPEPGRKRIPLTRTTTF

[5] = target: T1, Somatostatin receptor type 5 (Homo sapiens, UniProt P35346); experiment: Displacement of [125I]-[Leu8, DTrp22, Tyr25]-somatostatin-28 from human recombinant sst5 receptor expressed in chinese hamster CCL39 cells; assay type: cell-based; procedure, shortened: as §1
T1 sequence (P35346 whole entry): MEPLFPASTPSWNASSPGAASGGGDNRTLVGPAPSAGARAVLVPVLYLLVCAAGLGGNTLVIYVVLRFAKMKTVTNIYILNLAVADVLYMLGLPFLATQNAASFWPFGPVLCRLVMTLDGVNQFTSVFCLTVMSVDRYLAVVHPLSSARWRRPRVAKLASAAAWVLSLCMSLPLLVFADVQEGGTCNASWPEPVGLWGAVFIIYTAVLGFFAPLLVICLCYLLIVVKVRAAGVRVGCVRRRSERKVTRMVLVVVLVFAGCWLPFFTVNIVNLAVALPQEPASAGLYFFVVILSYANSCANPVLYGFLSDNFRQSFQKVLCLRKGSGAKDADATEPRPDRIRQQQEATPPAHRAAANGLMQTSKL

Homo sapiens = species: Homo sapiens; experiment: Selectivity for human recombinant sst5 receptor over human recombinant sst4 receptor
[6] = target: T1, Somatostatin receptor type 5; experiment: Agonist activity at human recombinant sst5 receptor expressed in chinese hamster CCL39 cells assessed stimulation of [35S]GTP-gamma-S-binding; assay type: functional, cell-based
Procedure, shortened: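 CCL-sst₅ cells grown in DMEM/Ham's F-12 (1:1) with 10% FBS, penicillin/streptomycin and 400 µg/mL G418 at 37 °C, 5% CO₂. Binding was run on 20 µm cryostat sections of membrane pellets. Sections were preincubated 10 min at room temperature in Tris-HCl buffer (pH 8.2) with BSA, bacitracin and MgCl₂. They then went 30 min in the same buffer plus 50 µM GDP.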

In the case of `NCCCC[C@@H](C(=O)NCc1ccccc1)N1Cc2[nH]c3ccccc3c2C[C@@H](NC(=O)N2CCN(S(=O)(=O)c3ccccc3)CC2)C1=O`, the IC50 [1] is reported as 372 nM, the IC50 [2] is reported as 4.2 nM and the IC50 [3] is reported as 260 nM. The IC50 [4] was 59 nM and the IC50 [5] was 3.5 nM.
For `CC(C)[C@@H]1NC(=O)[C@H](CCCCN)NC(=O)[C@H](Cc2c[nH]c3ccccc23)NC(=O)[C@H](Cc2ccc(O)cc2)NC(=O)[C@H](Cc2ccccc2)NCCNC(=O)CCCN([C@@H](Cc2ccccc2)C(=O)N[C@H](C(N)=O)[C@@H](C)O)C1=O` (H-[N(2-aminoethyl)Phe]YWKV[Phe(Nα-(CH2)3CO)]T-NH2; lactam 1-6), the fold change (FC) (Homo sapiens) was 24.
Work on `NCCCC[C@H](C(=O)NCc1ccccc1)N1Cc2[nH]c3ccccc3c2C[C@@H](NC(=O)Cc2ccccc2)C1=O` yielded an IC50 [1] greater than 1000 nM, an IC50 [2] greater than 1000 nM and an IC50 [3] of 910 nM. For the same molecule, the IC50 [4] was 56 nM and the IC50 [5] was 25 nM.
`C[C@@H](O)[C@@H](CO)NC(=O)[C@@H]1C/C=C/C[C@H](NC(=O)[C@H](N)Cc2ccccc2)C(=O)N[C@@H](Cc2ccccc2)C(=O)N[C@H](Cc2c[nH]c3ccccc23)C(=O)N[C@@H](CCCCN)C(=O)N[C@@H](Cc2ccc(OCc3ccccc3)cc2)C(=O)N1` showed an IC50 [5] of 12 nM and a fold change (FC) (Homo sapiens) of 24.
`CS(=O)(=O)N1CC2(CCN(C(=O)N[C@@H]3Cc4c([nH]c5ccccc45)CN([C@@H](CCCCN)C(=O)NCc4ccccc4)C3=O)CC2)c2ccccc21` was tested, and the IC50 [1] was 837 nM, the IC50 [2] was 327 nM and the IC50 [3] was 316 nM. The IC50 [4] was 2.1 nM and the IC50 [5] was 8 nM.
In the case of `C[C@H](N)COC(=O)[C@@H](CCCCN)NC(=O)Cc1c(-c2ccc3ccccc3c2)[nH]c2c1ccc1ccccc12`, the IC50 [5] is reported as 0.4 nM.
`C[C@@H](NC(=O)[C@H](CCCCN)N1Cc2[nH]c3ccccc3c2C[C@@H](NC(=O)Cc2ccccc2)C1=O)c1ccccc1` was tested, and the IC50 [1] was 630 nM, the IC50 [2] was 770 nM and the IC50 [3] was 403 nM. The IC50 [4] was 14 nM and the IC50 [5] was 50 nM.
In the case of `C[C@H](NC(=O)[C@H](CCCCN)N1Cc2[nH]c3ccccc3c2C[C@@H](NC(=O)Cc2ccccc2)C1=O)c1ccccc1`, the IC50 [1] is reported as 183 nM, the IC50 [2] is reported as 452 nM and the IC50 [3] is reported as 300 nM. For the same molecule, the IC50 [4] was 1 nM and the IC50 [5] was 3.2 nM.
In the case of `NCCCC[C@@H](C(=O)NCc1ccccc1)N1Cc2[nH]c3ccccc3c2C[C@@H](NC(=O)CCc2ccccc2)C1=O`, the IC50 [1] is reported as 54 nM, the IC50 [2] is reported as 10 nM and the IC50 [3] is reported as 153 nM. It also gave an IC50 [4] of 8.1 nM and an IC50 [5] of 3.4 nM.
Molecule `CC(=O)N[C@@H]1Cc2c([nH]c3ccccc23)CN([C@@H](CCCCN)C(=O)NCCc2ccccc2)C1=O` has an IC50 [1] of 105 nM, an IC50 [2] greater than 1000 nM and an IC50 [3] of 515 nM. For the same molecule, the IC50 [4] was 7 nM, the IC50 [5] was 0.56 nM and the Activity [6] was “Active”. For the same molecule, the fold change (FC) (Homo sapiens) was 10.
With `NCCCC[C@@H](C(=O)NCc1ccccc1)N1Cc2[nH]c3ccccc3c2C[C@@H](NC(=O)C(c2ccccc2)c2ccccc2)C1=O` the IC50 [1] was 247 nM, the IC50 [2] was 242 nM and the IC50 [3] was greater than 500 nM. For the same molecule, the IC50 [4] was 14 nM and the IC50 [5] was 8.8 nM.
For `CC(=O)N[C@@H]1Cc2c([nH]c3ccccc23)CN([C@@H](CCCCN)C(=O)NCc2ccccc2)C1=O`, the IC50 [1] was 253 nM, the IC50 [2] was 292 nM and the IC50 [3] was greater than 1000 nM. For the same molecule, the IC50 [4] was 7 nM and the IC50 [5] was 5 nM.
Work on `NCc1cccc(C[C@@H]2O[C@@H](CC(=O)NCc3ccccc3F)C(=O)N(Cc3ccc(-c4ccccc4)cc3)c3ccccc32)c1` yielded an IC50 [5] of 0.3 nM and a fold change (FC) (Homo sapiens) of 200.
Work on `NCCCC[C@@H](C(=O)NCc1ccccc1)N1Cc2[nH]c3ccccc3c2C[C@@H](NC(=O)C2CCN(C(=O)c3ccccc3)CC2)C1=O` yielded an IC50 [1] of 89 nM, an IC50 [2] of 2.1 nM and an IC50 [3] of 119 nM. The IC50 [4] was 6.9 nM and the IC50 [5] was 1.4 nM.
Work on `NCCCC[C@@H](C(=O)NCc1ccccc1)N1Cc2[nH]c3ccccc3c2C[C@@H](NC(=O)c2ccccc2)C1=O` yielded an IC50 [1] of 27 nM, an IC50 [2] of 103 nM and an IC50 [3] of 182 nM. It also gave an IC50 [4] of 1.3 nM and an IC50 [5] of 1.8 nM.
Work on `COC(=O)[C@H](CCCCN)N1Cc2[nH]c3ccccc3c2C[C@@H](NC(=O)Cc2ccccc2)C1=O` yielded an IC50 [1] of 962 nM, an IC50 [2] of 290 nM and an IC50 [3] of 400 nM. The IC50 [4] was 2.4 nM and the IC50 [5] was 13 nM.
`NCCCC[C@@H](C(=O)NCc1ccccc1)N1Cc2[nH]c3ccccc3c2C[C@@H](NC(=O)c2ccc(Cl)cc2)C1=O` was tested, and the IC50 [1] was 38 nM, the IC50 [2] was 22 nM and the IC50 [3] was 162 nM. The IC50 [4] was 2.3 nM and the IC50 [5] was 3.7 nM.
`NCCCC[C@@H](C(=O)NCc1ccccc1)N1Cc2[nH]c3ccccc3c2C[C@@H](NC(=O)c2ccc(-c3ccccc3)cc2)C1=O` was tested, and the IC50 [1] was greater than 1000 nM, the IC50 [2] was 12 nM and the IC50 [3] was 54 nM. It also gave an IC50 [4] of 161 nM and an IC50 [5] of 16 nM.
For `NCCCC[C@@H](C(=O)NCCc1ccccc1)N1Cc2[nH]c3ccccc3c2C[C@@H](NC(=O)Cc2ccccc2)C1=O`, the IC50 [1] was 75 nM, the IC50 [2] was 183 nM and the IC50 [3] was 50 nM. The IC50 [4] was 2.4 nM, the IC50 [5] was 0.6 nM and the Activity [6] was “Active”.
In the case of `NCCCC[C@@H](C(=O)NCc1ccccc1)N1Cc2[nH]c3ccccc3c2C[C@@H](NC(=O)N2CCC(n3c(=O)[nH]c4ccccc43)CC2)C1=O`, the IC50 [1] is reported as 76 nM, the IC50 [2] is reported as 0.73 nM and the IC50 [3] is reported as 3.9 nM. For the same molecule, the IC50 [4] was 4.4 nM and the IC50 [5] was 0.86 nM.
In the case of `NCCCC[C@@H](C(=O)NCc1cccc2ccccc12)N1Cc2[nH]c3ccccc3c2C[C@@H](NC(=O)Cc2ccccc2)C1=O`, the IC50 [1] is reported as 387 nM, the IC50 [2] is reported as 215 nM and the IC50 [3] is reported as 105 nM. It also gave an IC50 [4] of 17 nM and an IC50 [5] of 3.5 nM.
Work on `NCCCC[C@@H](C(=O)NCc1ccccc1)N1Cc2[nH]c3ccccc3c2C[C@@H](NC(=O)N2CCC3(CCc4ccccc43)CC2)C1=O` yielded an IC50 [1] of 379 nM, an IC50 [2] of 2.1 nM and an IC50 [3] of 9.1 nM. For the same molecule, the IC50 [4] was 35 nM and the IC50 [5] was 2.9 nM.
